{"source": "ChEMBL document CHEMBL1125291", "about": "“New 8-(trifluoromethyl)-substituted quinolones. The benefits of the 8-fluoro group with reduced phototoxic risk” (1992)", "key": {"[1]": {"experiment": "Number of mice which show positive phototoxic reaction in 5 mice at peroral dose", "format": "functional, Mus musculus", "method_in_brief": "(§1)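 Depilated female CD-1 mice got a single oral (gavage) or subcutaneous dose, then UVA (320–400 nm) exposure for 3 h starting 1 h post-dose. This was repeated for up to 4 consecutive days. Initial doses were 30, 100 and 300 mg/kg. PTD50 was derived by probit. First day of positive reaction and no-effect dose were taken from the raw data.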"}, "[2]": {"experiment": "Number of mice which show positive phototoxic reaction in 5 mice at subcutaneous dose", "format": "functional, Mus musculus", "method_in_brief": "as §1"}, "[3]": {"test_system": "Escherichia coli", "experiment": "In vivo efficacy in mouse protection test in Escherichia coli Vogel administered by subcutaneous injection.", "format": "functional", "method_in_brief": "(§2)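 Acute lethal systemic infections in female Charles River CD-1 mice. A single dose was given at challenge, orally by gavage or by subcutaneous injection. PD50 (median protective dose, mg/kg) was determined.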"}, "[4]": {"test_system": "Escherichia coli", "experiment": "In vivo efficacy in mouse protection test in Escherichia coli Vogel dose administered orally by gavage.", "format": "functional", "method_in_brief": "as §2"}, "[5]": {"test_system": "Escherichia coli", "experiment": "Minimum inhibitory concentration (MIC) against gram negative bacteria Escherichia coli H-560.", "format": "functional", "method_in_brief": "(§3)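 MICs were determined by standard broth microtitration against 11 Gram-positive and Gram-negative organisms, in µg/mL. Values come from duplicate or triplicate experiments and are accurate to ±50%.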"}, "[6]": {"test_system": "Escherichia coli", "experiment": "Minimum inhibitory concentration (MIC) against gram negative bacteria Escherichia coli Vogel.", "format": "functional", "method_in_brief": "as §3"}, "[7]": {"test_system": "Klebsiella pneumoniae", "experiment": "Minimum inhibitory concentration (MIC) against gram negative bacteria Klebsiella pneumoniae MGH-2.", "format": "functional", "method_in_brief": "as §3"}, "[8]": {"test_system": "Mus musculus", "experiment": "Dose required to induce phototoxic reaction in 50% of mice by […] reactions at different dosage forms after sc administration", "format": "functional", "method_in_brief": "(§4)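 Phototoxic skin reaction test in depilated female CD-1 mice. A single oral dose (gavage) or subcutaneous dose was given, followed 1 h later by 3 h of UVA exposure (320–400 nm). The regimen was repeated for up to 4 consecutive days, with initial doses of 30, 100 and 300 mg/kg. PTD50 was derived by the probit method. The first day of positive reaction and the no-effect dose were taken from the raw data.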"}, "[9]": {"species": "Mus musculus", "experiment": "Dose required to induce phototoxic reaction in 50% of mice by probit method at different dosage forms.", "format": "functional"}, "[10]": {"test_system": "Mus musculus", "experiment": "(§5) Maximum tolerance dose was measured for phototoxic skin reaction by sc administration", "format": "functional", "method_in_brief": "as §1"}, "[11]": {"species": "Mus musculus", "experiment": "Dose which has no effect to induce phototoxic reaction in 50% of mice by probit method.", "format": "functional"}, "[12]": {"test_system": "Mus musculus", "experiment": "Compound's dose which has no effect to induce phototoxic reaction in 50% of mice by […] reactions after sc administration", "format": "functional", "method_in_brief": "as §4"}, "[13]": {"test_system": "Mus musculus", "experiment": "Days of the first positive reaction in […] mice after sc administration", "format": "functional", "method_in_brief": "as §4"}, "[14]": {"test_system": "Mus musculus", "experiment": "Maximum tolerance dose was measured for phototoxic skin reaction by po administration", "format": "functional"}, "[15]": {"test_system": "Mus musculus", "experiment": "as §5", "format": "functional", "method_in_brief": "as §1", "remark": "listed apart in the source"}, "[16]": {"experiment": "Minimum inhibitory concentration (MIC) against gram negative bacteria Prot. rettgeri M-1771.", "format": "functional, Providencia rettgeri", "method_in_brief": "as §3"}, "[17]": {"test_system": "Pseudomonas aeruginosa", "experiment": "In vivo efficacy (s.c.) against Pseudomonas aeruginosa in mouse protection test", "format": "functional", "method_in_brief": "as §2"}, "[18]": {"test_system": "Pseudomonas aeruginosa", "experiment": "In vivo efficacy (orally) against Pseudomonas aeruginosa in mouse protection test", "format": "functional", "method_in_brief": "as §2"}, "[19]": {"test_system": "Pseudomonas aeruginosa", "experiment": "Minimum inhibitory concentration (MIC) against gram negative bacteria Pseudomonas aeruginosa UI-18.", "format": "functional", "method_in_brief": "as §3"}, "[20]": {"test_system": "Streptococcus pyogenes", "experiment": "In vivo efficacy (s.c.) against Streptococcus pyogenes C-203 in mouse protection test", "format": "functional", "method_in_brief": "as §2"}, "[21]": {"test_system": "Streptococcus pyogenes", "experiment": "In vivo efficacy (orally) against Streptococcus pyogenes C-203 in mouse protection test", "format": "functional", "method_in_brief": "as §2"}, "[22]": {"test_system": "Staphylococcus aureus", "experiment": "Minimum inhibitory concentration (MIC) against gram positive bacteria Staphylococcus aureus H-228.", "format": "functional", "method_in_brief": "as §3"}, "[23]": {"test_system": "Staphylococcus aureus", "experiment": "Minimum inhibitory concentration (MIC) against gram positive bacteria Staphylococcus aureus UC-76.", "format": "functional", "method_in_brief": "as §3"}, "[24]": {"test_system": "Enterococcus faecalis", "experiment": "Minimum inhibitory concentration (MIC) against gram positive bacteria Streptococcus faecalis MGH-2.", "format": "functional", "method_in_brief": "as §3"}, "[25]": {"test_system": "Streptococcus pneumoniae", "experiment": "Minimum inhibitory concentration (MIC) against gram positive bacteria Streptococcus pneumoniae SV-1.", "format": "functional", "method_in_brief": "as §3"}, "[26]": {"test_system": "Streptococcus pyogenes", "experiment": "Minimum inhibitory concentration (MIC) against gram positive bacteria Streptococcus pyogenes C-203.", "format": "functional", "method_in_brief": "as §3"}, "[27]": {"test_system": "Streptococcus pneumoniae", "experiment": "In vivo efficacy (s.c.) against Streptococcus pneumoniae SV-1 in mouse protection test", "format": "functional", "method_in_brief": "as §2"}, "[28]": {"test_system": "Streptococcus pneumoniae", "experiment": "In vivo efficacy (orally) against Streptococcus pneumoniae SV-1 in mouse protection test", "format": "functional", "method_in_brief": "as §2"}, "[29]": {"details": "Escherichia coli, read-out: MIC"}, "[30]": {"details": "Staphylococcus aureus, read-out: MIC"}}, "note": "Values joined by “and” are separate entries in the source; they are usually repeats but may differ in a detail not shown here. Identical values can stand only once."}
{"compound": "O=C(O)c1cn(C2CC2)c2cc(N3CCNCC3)c(F)cc2c1=O", "note": "[CIPROFLOXACIN]", "values": [{"measurement": "No. of pos rxns", "setting": "[1]", "result": 0}, {"measurement": "No. of pos rxns", "setting": "[2]", "result": 5}, {"measurement": "PD50", "setting": "[3]", "result": 0.25, "unit": "mg/kg"}, {"measurement": "ED50", "setting": "[3]; Escherichia coli, sc, read-out: PD50", "result": 0.25, "unit": "mg/kg"}, {"measurement": "PD50", "setting": "[4]", "result": 1.2, "unit": "mg/kg"}, {"measurement": "ED50", "setting": "[4]; Escherichia coli, po, read-out: PD50", "result": 1.2, "unit": "mg/kg"}, {"measurement": "MIC", "setting": "[5]", "result": 0.025, "unit": "µg/mL"}, {"measurement": "MIC", "setting": "[5]; [29]", "result": 0.025, "unit": "µg/mL"}, {"measurement": "MIC", "setting": "[6]", "result": 0.025, "unit": "µg/mL"}, {"measurement": "MIC", "setting": "[6]; [29]", "result": 0.025, "unit": "µg/mL"}, {"measurement": "MIC", "setting": "[7]", "result": 0.05, "unit": "µg/mL"}, {"measurement": "MIC", "setting": "[7]; Klebsiella pneumoniae, read-out: MIC", "result": 0.05, "unit": "µg/mL"}, {"measurement": "PTD50", "setting": "[8]", "result": 172, "unit": "mg/kg"}, {"measurement": "PTD50", "setting": "[9]", "result": ">300 mg kg-1 and 172"}, {"measurement": "MTD", "setting": "[10]", "result": 100, "unit": "mg/kg"}, {"measurement": "No effect dose", "setting": "[11]", "result": "300 mg kg-1 and 100"}, {"measurement": "No effect dose", "setting": "[12]", "result": 100, "unit": "mg/kg"}, {"measurement": "Day of first positve reaction", "setting": "[13]", "result": 2}, {"measurement": "MTD", "setting": "[14]", "result": 300, "unit": "mg/kg"}, {"measurement": "MTD", "setting": "[15]", "result": 100, "unit": "mg/kg"}, {"measurement": "MIC", "setting": "[16]", "result": 0.1, "unit": "µg/mL"}, {"measurement": "MIC", "setting": "[16]; Providencia rettgeri, read-out: MIC", "result": 0.1, "unit": "µg/mL"}, {"measurement": "PD50", "setting": "[17]", "result": 5, "unit": "mg/kg"}, {"measurement": "ED50", "setting": "[17]; Pseudomonas aeruginosa, sc, read-out: PD50", "result": 5, "unit": "mg/kg"}, {"measurement": "PD50", "setting": "[18]", "result": 25, "unit": "mg/kg"}, {"measurement": "ED50", "setting": "[18]; Pseudomonas aeruginosa, po, read-out: PD50", "result": 25, "unit": "mg/kg"}, {"measurement": "MIC", "setting": "[19]", "result": 0.2, "unit": "µg/mL"}, {"measurement": "MIC", "setting": "[19]; Pseudomonas aeruginosa, read-out: MIC", "result": 0.2, "unit": "µg/mL"}, {"measurement": "PD50", "setting": "[20]", "result": 19, "unit": "mg/kg"}, {"measurement": "ED50", "setting": "[20]; Streptococcus pyogenes, sc, read-out: PD50", "result": 19, "unit": "mg/kg"}, {"measurement": "PD50", "setting": "[21]", "result": 180, "unit": "mg/kg"}, {"measurement": "ED50", "setting": "[21]; Streptococcus pyogenes, po, read-out: PD50", "result": 180, "unit": "mg/kg"}, {"measurement": "MIC", "setting": "[22]", "result": 1.6, "unit": "µg/mL"}, {"measurement": "MIC", "setting": "[22]; [30]", "result": 1.6, "unit": "µg/mL"}, {"measurement": "MIC", "setting": "[23]", "result": 0.1, "unit": "µg/mL"}, {"measurement": "MIC", "setting": "[23]; [30]", "result": 0.1, "unit": "µg/mL"}, {"measurement": "MIC", "setting": "[24]", "result": 1.6, "unit": "µg/mL"}, {"measurement": "MIC", "setting": "[24]; Enterococcus faecalis, read-out: MIC", "result": 1.6, "unit": "µg/mL"}, {"measurement": "MIC", "setting": "[25]", "result": 0.8, "unit": "µg/mL"}, {"measurement": "MIC", "setting": "[25]; Streptococcus pneumoniae, read-out: MIC", "result": 0.8, "unit": "µg/mL"}, {"measurement": "MIC", "setting": "[26]", "result": 0.4, "unit": "µg/mL"}, {"measurement": "MIC", "setting": "[26]; Streptococcus pyogenes, read-out: MIC", "result": 0.4, "unit": "µg/mL"}, {"measurement": "PD50", "setting": "[27]", "result": 29, "unit": "mg/kg"}, {"measurement": "ED50", "setting": "[27]; Streptococcus pneumoniae, sc, read-out: PD50", "result": 29, "unit": "mg/kg"}, {"measurement": "PD50", "setting": "[28]", "result": 260, "unit": "mg/kg"}, {"measurement": "ED50", "setting": "[28]; Streptococcus pneumoniae, po, read-out: PD50", "result": 260, "unit": "mg/kg"}]}
